Screening results: PubChem BioAssay, several laboratories
ARFGAP1 inhibitor = inhibitors of rat ARFGAP1. Q62848. Arfgap1-stimulated ARF1 GTP hydrolysis, GDP FP detection. inhibition, % at 16.5 µM. 0.26% of 360,000 active;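 active = inhibition above a per-plate limit, mean inhibition of low control wells plus 3 SD, cut at about 25% in these data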;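 also: 0% = DMSO wells with enzyme and 100% = wells lacking Arfgap1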
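Repeats: one replicate per compound; assay system: rat Arfgap1 catalytic domain, aa 1-136; times: enzyme reaction 120 min at 25 °C after 20 min preincubation; detection: FP of antibody-bound GDP Alexa 633 tracer, ex 620/em 688 nm; benchmarks: high control wells lacking Arfgap1, low control full reaction with DMSO; reagent: human ARF1(Δ1-17)-GTP substrate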
GC-A act = GC-A (human) enzyme activation; P16066; 0.14% of 370,000 active; HEK293 GC-A cells, cGMP TR-FRET, EC30 ANP; 0% at EC30 ANP, 100% saturating ANP; AID 1671463; activation, % at 10 µM; in the data active = activation above about 40%
Fh CTSL1 inh = cathepsin L1 inhibition, PFM18AAP counter-screen | recombinant F. hepatica cathepsin L1, Z-Leu-Arg-MCA fluorescence | inhibition, % at 5.96 µM | 0.49% of 300,000 active | AID 1906;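 active = inhibition above the mean of all tested compounds plus 3 SD, set per screening campaign, cut at about 17% in these data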;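 also: 0% = plate median of test compound wells and 100% = 1 µM Z-Phe-Ala-diazomethylketone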
core dimer inh = HCV core protein dimerization inhibition | inhibition, % at 5 µM | 0.33% of 300,000 active | TR-FRET GST/Flag-core106 dimerization, 1536-well;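 active = inhibition above the mean of all tested compounds plus 3 SD, set per screening campaign, cut at about 45% in these data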
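Assay system: Tagged HCV core106 pair (GST and Flag) | Buffer or medium: KF-containing HEPES buffer, pH 7.45, DTT, CHAPS, BSA | Also added: Eu donor and XL665 acceptor anti-tag antibodies | Dosing: One concentration, 5 µM, in 0.5% DMSO | Timing: 4 h at 22.5 °C | Technique: TR-FRET 671 and 617 nm emission | Repeats: Singlicate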
ASAP1 inh = ASAP1 ArfGAP inhibition; 0.19% of 360,000 active; inhibition, % at 16.5 µM; ASAP1-stimulated ARF1 GTP hydrolysis, GDP FP detection; AID 624377; Q9ULH1; in the data active = inhibition above about 25%;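 also: 0% = vehicle with enzyme and substrate and 100% = no enzyme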
NPR2 activator = GC-B (human) receptor activation | P20594 | HEK293-GC-B cells, CNP EC30, cGMP TR-FRET; 0% at EC30 CNP, 100% saturating CNP | activation, % at 10 µM | 0.11% of 370,000 active;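 active = activation at 10 µM reaching about 35% in either raw or pattern-adjusted values, limit read from the data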
ARFGAP1 confirm = confirmation of rat ARFGAP1 inhibitors. ARFGAP1-stimulated ARF1 GTP hydrolysis, GDP tracer FP. inhibition, % at 16.5 µM. shares compounds with ARFGAP1 inhibitor. 30% of 890 active. AID 651608;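 active = average inhibition over triplicates above the hit cutoff set in the earlier primary screen, cut at about 25% in these data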;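 also: 0% = Arfgap1 plus ARF1-GTP with DMSO and 100% = wells lacking Arfgap1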
Target sequence (Q62848 whole entry, looked up): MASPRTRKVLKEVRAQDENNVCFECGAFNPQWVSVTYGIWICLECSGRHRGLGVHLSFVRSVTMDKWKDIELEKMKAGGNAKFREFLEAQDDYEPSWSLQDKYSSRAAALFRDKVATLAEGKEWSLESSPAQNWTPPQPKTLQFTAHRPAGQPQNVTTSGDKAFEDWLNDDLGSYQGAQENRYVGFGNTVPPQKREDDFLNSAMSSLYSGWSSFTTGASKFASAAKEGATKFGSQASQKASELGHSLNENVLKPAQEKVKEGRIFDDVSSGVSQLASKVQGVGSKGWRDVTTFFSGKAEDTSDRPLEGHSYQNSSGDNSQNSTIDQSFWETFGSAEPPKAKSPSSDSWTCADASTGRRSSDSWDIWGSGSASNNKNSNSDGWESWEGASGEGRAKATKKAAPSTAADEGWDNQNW
* hit, by the source's call. In the library only some 1.2% were active in any assay of this set; here they are far more common.

Cc1ccccc1-n1c(=O)cc(N2CCc3ccccc32)[nH]c1=O was read as ARFGAP1 inhibitor 25*, GC-A act 6, Fh CTSL1 inh -1, core dimer inh -4, ASAP1 inh -5, NPR2 activator -1 and ARFGAP1 confirm -4.
Screening Cc1ccccc1Nc1c([N+](=O)[O-])cncc1[N+](=O)[O-] returned ARFGAP1 inhibitor 27*, GC-A act 1, Fh CTSL1 inh 3, core dimer inh 11, ASAP1 inh 2, NPR2 activator -5 and ARFGAP1 confirm 1.
Screening CN(C(=O)c1ccncc1)c1nnc(-c2cnccn2)s1 returned ARFGAP1 inhibitor 10, GC-A act -2, Fh CTSL1 inh 3, core dimer inh 4, ASAP1 inh 16 and NPR2 activator 7.
`CCCCCCCNC(=O)C1(CC2CC(c3cccc(Br)c3)=NO2)CCN(C(=O)OC(C)(C)C)CC1` (stereo not given) gave ARFGAP1 inhibitor 36*, GC-A act 2, Fh CTSL1 inh 1, core dimer inh 7, ASAP1 inh 5, NPR2 activator -2 and ARFGAP1 confirm 1.
Screening C[C@H](CO)N1C[C@H](C)[C@@H](CN(C)C(=O)Nc2ccc(C(F)(F)F)cc2)Oc2ccc(NC(=O)Nc3ccccc3)cc2C1=O returned ARFGAP1 inhibitor 30*, GC-A act 5, ASAP1 inh 15, NPR2 activator 0 and ARFGAP1 confirm 12.
Screening O=C(Nc1ccc(-c2cn3ccccc3n2)cc1)c1cccs1 returned ARFGAP1 inhibitor 25*, GC-A act 3, Fh CTSL1 inh 7, core dimer inh -6, ASAP1 inh -2, NPR2 activator 3 and ARFGAP1 confirm 86*.
Screening CC1(C)OC(=O)C(=CNc2ccc(F)cc2)C(=O)O1 returned ARFGAP1 inhibitor 4, GC-A act 5, Fh CTSL1 inh 0, core dimer inh -5, ASAP1 inh -3 and NPR2 activator 3.
`O=C(c1ccc2c3n(nc2c1)-c1ccccc1CO3)N1CCCCC1` gave ARFGAP1 inhibitor -13, GC-A act 0, Fh CTSL1 inh 0, core dimer inh 11, ASAP1 inh 2 and NPR2 activator -4.
Screening O=C(O)c1ccc(Cl)c2c1C1C=CCC1C(c1ccccn1)N2 (stereo not given) returned Fh CTSL1 inh 1 and core dimer inh 11.
For C[C@@H]1CCCCO[C@H](CN(C)Cc2ccc(C(=O)O)cc2)[C@H](C)CN([C@@H](C)CO)C(=O)c2cc(NC(=O)Nc3ccc(C(F)(F)F)cc3)ccc2O1 the results were ARFGAP1 inhibitor 25*, GC-A act 3, ASAP1 inh 7, NPR2 activator 6 and ARFGAP1 confirm 0.
`O=S(=O)(O)c1cc(O)c2c(O)c(N=Nc3cc(Cl)ccc3O)c(S(=O)(=O)O)cc2c1` gave Fh CTSL1 inh 2 and core dimer inh -98.
Cc1ccc(S(=O)(=O)NCCC(=O)N2CCN(C/C=C/c3ccccc3)CC2)cc1 was read as ARFGAP1 inhibitor -5, GC-A act 9, ASAP1 inh 8 and NPR2 activator 5.
O=C1N[C@@H](Cc2ccccc2)C(=O)N2[C@@H]3N(S(=O)(=O)c4ccccc4)c4ccccc4[C@]3(Br)C[C@@H]12 was read as ARFGAP1 inhibitor 2, GC-A act -5, Fh CTSL1 inh 7, core dimer inh 23, ASAP1 inh -4 and NPR2 activator -7.
`Cc1ccc2cc(CCNC(=O)C3CCCC3)c(=O)[nH]c2c1` gave ARFGAP1 inhibitor -1, GC-A act -4, Fh CTSL1 inh 0, core dimer inh 0, ASAP1 inh 1 and NPR2 activator -5.
`CC(Oc1ccccc1)C(=O)N1CCC2(CC1)Oc1ccc(F)cc1C(=O)C21CC(c2ccccc2)=NO1` (stereo not given) gave ARFGAP1 inhibitor 1, GC-A act 2, Fh CTSL1 inh -2, core dimer inh 19, ASAP1 inh -2 and NPR2 activator 4.
